Compounds with a hit are over-represented: about 0.74% of the library has one in this group of screens.
RGS16-Gao HTS: modulators of RGS16 binding to Galphao, primary screen, biochemical, human proteins, multiplexed bead flow cytometry. bead-based flow cytometry RGS16-Galphao binding, fluorescence; actives lie on both sides. binding response (% of control), % at 10 µM. Regulator of G-protein signaling 16 (Homo sapiens) + Guanine nucleotide-binding protein …. 0.38% of 220,000 active;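 note: Galphao activated by GDP with aluminum fluoride before binding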
RGS7-Gao: RGS7-Galphao binding modulators, primary screen, biochemical, multiplexed bead flow cytometry | 0.35% of 220,000 active | actives lie on both sides | binding response (% of control), % at 10 µM | AID 1439, 2008 | Guanine nucleotide-binding protein G(o) subunit alpha (Homo sapiens), P09471; in the data active = binding response below about 49% or above about 150%; inconclusive = no clear call, values can overlap the other calls; inactive = in between;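 note: fluorescent Galphao held in activated GDP-AlF4 state binding bead-coupled RGS7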
Target sequence (P09471 whole entry, looked up): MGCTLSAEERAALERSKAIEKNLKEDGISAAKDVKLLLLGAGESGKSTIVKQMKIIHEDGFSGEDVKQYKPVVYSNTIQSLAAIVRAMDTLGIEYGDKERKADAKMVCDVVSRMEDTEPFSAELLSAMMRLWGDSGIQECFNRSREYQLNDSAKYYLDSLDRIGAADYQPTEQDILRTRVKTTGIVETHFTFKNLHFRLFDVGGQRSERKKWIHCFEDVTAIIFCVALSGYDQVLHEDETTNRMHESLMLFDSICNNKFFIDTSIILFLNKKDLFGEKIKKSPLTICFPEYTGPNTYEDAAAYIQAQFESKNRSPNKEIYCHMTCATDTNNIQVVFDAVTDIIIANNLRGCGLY
RGS8-Gao: RGS8-Galphao binding modulators, primary screen, biochemical, multiplexed bead flow cytometry. Guanine nucleotide-binding protein G(o) subunit alpha (Homo sapiens), P09471. actives lie on both sides. response (percent of control binding), % at 10 µM. 0.34% of 220,000 active. AID 1423, 2008; in the data active = response below about 60% or above about 140%; inactive = in between;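 note: Galphao activated as the GDP aluminium fluoride complex binding bead-coupled RGS8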
Biofilm kill mix: clotrimazole potentiators killing C. albicans biofilm, primary screen, 4-compound mixtures; 0.02% of 120,000 active; AID 1242, 2008; inhibition, % at 7.6 µM; C. albicans biofilm persisters + clotrimazole, fluorescence viability; primary screen in compound mixtures of four per well;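 note: compounds exposed to preformed 24 h biofilms for 48 h; 0% = untreated biofilm control and 100% = clotrimazole plus chlorhexidine kill blank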
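Incubation: 24 h biofilm formation, then 48 h compound exposure, 37 °C | Material: C. albicans biofilms | Buffer or medium: RPMI/MOPS medium, pH 7.0 | Measured by: 2-h Alamar Blue fluorescence, 535/590 nm excitation/emission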
RGS4-Gao reg: modulators of RGS4 binding to Galphao, primary screen, biochemical, multiplexed bead flow cytometry; actives lie on both sides; AID 1415, 2008; 0.33% of 220,000 active; binding response (% of control), % at 10 µM; in the data active = binding response below about 49% or above about 150%; inactive = in between;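 note: fluorescent Galphao activated with aluminum fluoride binding bead-coupled RGS4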
RGS4-Gao HTS: modulators of RGS–Galpha-o binding, primary screen, biochemical, multiplexed beads, flow cytometry, RGS4/7/8/16/19; shares compounds with RGS16-Gao HTS; multiplexed bead flow cytometry; RGS4–Galpha-o binding response, % at 10 µM; 99% of 1,600 active; AID 1504, 2009;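 note: fluorescently labeled Galpha-o bound to GDP with aluminium fluoride binding biotinylated RGS beads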
Avidin counter: disruption of biotin probe capture by avidin, counter-screen for RGS protein interaction modulators, biochemical, flow cytometry, bead-based | 1,700 tested, under 10 active | streptavidin beads, fluorescein-biotin binding | inhibition, % at 10 µM | shares compounds with RGS16-Gao HTS | AID 1783, 2009;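 active = inhibition above 50%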;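 note: median green fluorescence of gated singlet beads compared with DMSO control wells; 0% = DMSO wells and 100% = complete loss of bead fluorescence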
RGS8-Gao confirm: RGS8-Galphao binding modulators, confirmation, biochemical, multiplexed bead flow cytometry, single concentration; shares compounds with RGS16-Gao HTS; bead-based flow cytometry RGS8-Galphao binding, fluorescence; actives lie on both sides; binding response (% of control), % at 10 µM; 3% of 1,700 active; in the data active = binding response below about 72% or above about 130%; inactive = in between;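 note: Galphao activated as GDP AlF4 complex before binding bead RGS8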
RGS7-Gao single: RGS7-Galphao binding modulators, confirmation, biochemical, multiplexed bead flow cytometry, single concentration. 7.8% of 1,700 active. bead-based flow cytometry RGS7-Galphao binding; actives lie on both sides. AID 1837, 2009. shares compounds with RGS16-Gao HTS. response (percent of control binding), % at 10 µM; in the data active = response below about 75% or above about 130%; inactive = in between;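 note: fluorescent Galphao activated with GDP and aluminum fluoride binding bead-coupled RGS7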
RGS16-Gao single: modulators of RGS16-Galphao protein binding, confirmation, biochemical, single concentration, multiplexed bead flow cytometry; shares compounds with RGS16-Gao HTS; bead-based flow cytometry; actives lie on both sides; response (% of control binding), % at 10 µM; 4% of 1,700 active; AID 1838, 2009; in the data active = response below about 74% or above about 130%; inactive = in between;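 note: Galphao activated as the GDP aluminium fluoride complex binding bead-coupled RGS16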
RGS4-Gao single: modulators of RGS4-Galphao protein binding, confirmation, biochemical, single concentration, multiplexed bead flow cytometry. binding response (% of control), % at 10 µM. actives lie on both sides. shares compounds with RGS16-Gao HTS. 4% of 1,700 active; in the data active = binding response below about 74% or above about 130%; inactive = in between
RGS19-Gao single: regulators of RGS19-Galphao binding, confirmation, biochemical, single point, multiplexed bead flow cytometry | shares compounds with RGS16-Gao HTS | bead-based flow cytometry RGS19-Galphao binding; actives lie on both sides | response (percent of control binding), % at 10 µM | 5% of 1,700 active | AID 1841, 2009; in the data active = response below about 50% or above about 160%; inactive = in between;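 note: 100% = no compound control and 0% = blank background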
Target sequence (P09471 whole entry, looked up): as above
Target sequence (P49795 whole entry, looked up): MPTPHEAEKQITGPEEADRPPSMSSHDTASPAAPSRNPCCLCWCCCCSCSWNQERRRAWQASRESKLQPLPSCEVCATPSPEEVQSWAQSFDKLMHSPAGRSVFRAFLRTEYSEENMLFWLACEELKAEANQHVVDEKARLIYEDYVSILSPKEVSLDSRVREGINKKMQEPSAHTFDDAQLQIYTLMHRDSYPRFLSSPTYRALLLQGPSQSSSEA
* = called active by the depositor; ? = inconclusive; . = no result given; + = active, no number; [ ] = another dose, or the depositor's remark. Unless noted, the rule behind the calls is not given here.

SMILES	RGS16-Gao HTS	RGS7-Gao	RGS8-Gao	Biofilm kill mix	RGS4-Gao reg	Avidin counter	RGS8-Gao confirm	RGS7-Gao single	RGS16-Gao single	RGS4-Gao single	RGS19-Gao single	others
C/C(CC(=O)Nc1ccc2c(c1)OCO2)=N\NC(=O)C(c1ccccc1)c1ccccc1	15.0*	85.6	67.5	4.7	87.0	0.0	106.8	103.5	108.3	102.3	108.2	RGS4-Gao HTS=87.0*
CCc1nc(SCC(=O)c2ccc3c(c2)OCCO3)c2ccccc2n1	242.1	111.0	142.5*[activator]	.	119.9	-1.3	105.5	106.3	105.2	105.1	97.1	RGS4-Gao HTS=119.9*
CCn1cc(CNCc2cn(C)nc2-c2ccc(C3CCCCC3)cc2)cn1	102.0	93.5	107.2	12.9	99.9	.	.	.	.	.	.
CSc1ncccc1C(=O)Nc1nnc(C2CC2)s1	104.0	98.5	100.3	-1.7	100.8	.	.	.	.	.	.
Cc1cc(C)n(CCNC(=O)CC2C(=O)NCCN2CC2CCCCC2)n1 (stereo not drawn)	103.2	102.5	104.6	17.7	102.5	.	.	.	.	.	.
CCc1nc(SCC(=O)c2ccccc2)c2ccccc2n1	100.0	100.2	101.7	3.0	99.9	.	.	.	.	.	.
CCCNC(=O)CN1C(=O)NC2(CCCc3cc(OC)ccc32)C1=O (stereo not drawn)	252.8	110.2	147.8*[activator]	.	108.3	.	.	.	.	.	.	RGS4-Gao HTS=108.3*
Cc1nn(-c2ccccc2)nc1C(=O)Nc1nnc(C(F)(F)F)s1	77.3	?	90.4	4.8	59.5	.	.	.	.	.	.
CCc1nnc(NC(=O)c2cc(S(=O)(=O)N3CCN(c4ccccc4)CC3)ccc2Cl)s1	101.5	100.0	101.0	.	103.6	.	.	.	.	.	.
Nc1n[nH]c(N)c1N=Nc1ccc(Cl)cc1Cl	81.6	46.3*	72.0	13.5	52.8	-0.8	98.8	98.2	99.4	100.0	87.9	RGS4-Gao HTS=52.8*
O=C(O)c1nccnc1C(=O)NCCc1c[nH]c2ccccc12	101.2	?	102.5	18.6	101.0	.	.	.	.	.	.
CC(=O)NC(C)c1nc2ccccc2n1CC(=O)NC(C)CCc1ccccc1 (stereo not drawn)	103.5	?	102.0	6.5	103.0	.	.	.	.	.	.
Nc1cccc(S(=O)(=O)NC2=NCCC2)c1	393.0	114.0	148.7*[activator]	.	119.0	.	.	.	.	.	.	RGS4-Gao HTS=119.0*
O=C(CNC(=O)c1ccccc1)Nc1cccc(C(F)(F)F)c1	+[activator]	845.4*[activator]	193.1*[activator]	16.1	762.3*[activator]	2.9	94.6	72.2*	84.8	83.0	63.7
CC(C)OC(=O)c1c(NC(=O)Cn2cnc([N+](=O)[O-])n2)sc2c1CCCC2	.	.	.	.	.	-0.3	97.8	106.3	96.4	97.2	106.0
CCOc1ccccc1NS(=O)(=O)N(C)C	-852.6	61.5	64.7	.	11.0*	-0.8	99.9	96.1	97.8	94.2	102.4
O=C(CSc1cccc[n+]1[O-])NN(c1ccccc1)c1ccccc1	100.0	?	97.5	23.5	95.1	.	.	.	.	.	.
CCCS(=O)(=O)N1CCCC(C(=O)NCCCN2CCN(c3cccc(Cl)c3)CC2)C1 (stereo not drawn)	668.4	233.8*[activator]	145.7*[activator]	.	294.6*[activator]	1.2	96.9	92.5	90.4	92.2	58.6
Cc1cc(NC(=O)CSc2nc(-c3ccc(F)cc3)cs2)no1	89.3	85.4	90.7	.	87.0	.	.	.	.	.	.
CC1CCCC(C)N1C(=O)CN1C(=O)C(C)(C)Oc2ccc(C(=O)NC3CCCCC3)cc21 (stereo not drawn)	2.8	91.3	.	.	108.4	-1.2	100.4	100.5	101.3	98.4	91.9
CCN(CC)C(=O)CSc1nc(O)cc(=O)n1C	99.0	102.9	102.9	.	102.4	.	.	.	.	.	.
COc1ccc(NC(=O)COC(C)=O)cc1Cl	100.5	102.6	101.9	10.0	104.4	.	.	.	.	.	.
O=C1CC(c2ccccc2)=Nc2ccccc2N1	96.9	100.3	101.0	.	103.1	.	.	.	.	.	.
Cc1nnc(SCC(=O)Nc2cc(C(C)(C)C)nn2-c2ccccc2)s1	111.6	104.0	102.6	5.9	100.7	.	.	.	.	.	.
CC(C)N1CCN(Cc2cccn2-c2nccs2)CC1CCO (stereo not drawn)	105.6	191.6*[activator]	101.5	15.4	115.0	2.4	101.6	100.8	105.8	99.5	113.5	RGS4-Gao HTS=115.0*
SMILES	RGS16-Gao HTS	RGS7-Gao	RGS8-Gao	Biofilm kill mix	RGS4-Gao reg	Avidin counter	RGS8-Gao confirm	RGS7-Gao single	RGS16-Gao single	RGS4-Gao single	RGS19-Gao single	others
CC1CCN(c2nnc(N3CCC(C)CC3)c3ccccc23)CC1	10.6*	11.7*	17.5*	18.4	20.0*	0.0	98.8	90.0	96.0	92.3	86.8
CCOC(=O)c1sc(NC(=O)CSc2nnc(Cc3ccccc3)o2)c(C#N)c1C	18.7*	135.3	75.2	.	101.3	-1.0	69.5*	143.4*[activator]	50.7*	93.8	32.5*	RGS4-Gao HTS=101.3*
COc1cccc(/C=N/NC(=O)c2ccc(=O)n(C)c2)c1OC	101.0	105.1	102.9	21.1	102.2	.	.	.	.	.	.
COc1ccc(OC)c(C2=NOC(C(=O)Nc3cccc(C(C)=O)c3)C2)c1 (stereo not drawn)	118.3	302.7*[activator]	99.0	.	156.7*[activator]	2.7	93.3	88.4	91.2	92.9	92.7
Cc1scc(C(=O)NNC(=S)NCC2CCCO2)c1-c1ccccc1 (stereo not drawn)	22.5*	99.7	71.1	8.1	97.9	1.9	92.2	89.2	89.7	90.5	98.8	RGS4-Gao HTS=97.9*
COc1cc(-c2cc(C(=O)O)c3cc4c(cc3n2)OCCO4)cc(OC)c1OC	.	.	.	.	.	2.0	99.9	101.0	99.2	101.3	104.8
COc1cc(NCCC(=O)c2cccs2)c(OC)cc1Cl	99.6	?	100.3	14.7	99.3	.	.	.	.	.	.

From PubChem BioAssay
